ChEMBL document CHEMBL2380219, “Physalin A induces apoptotic cell death and protective autophagy in HT1080 human fibrosarcoma cells” (J Nat Prod, 2013)
Calls of active or inactive are those of the source. No cut-off for these calls is given here.

Assays:
[1] = test system: HT-1080; test: Induction of apoptosis in human HT1080 cells expressing beclin 1 siRNA assessed as ICAD downregulation at 10 uM after 24 hrs by Western blotting relative to control; assay type: functional, cell-based
Procedure, shortened: (§1)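 5 × 10^5 HT1080 cells transfected with beclin 1 or nonspecific siRNA using TranSmarter for 7 h at 37 °C, then kept 24 h in normal medium. Treated with 10 μM for 24 h and lysed. Proteins assessed by Western blot with β-actin normalization and compared with nonspecific-siRNA groups.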

[2] = test system: HT-1080; test: Induction of apoptosis in human HT1080 cells expressing beclin 1 siRNA assessed as increase in procaspase-8 cleavage at 10 uM after 24 hrs by Western blotting analysis relative to control; assay type: functional, cell-based
Procedure, shortened: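 Beclin 1 or nonspecific siRNA transfected into HT1080 cells (5 × 10^5 seeded a day earlier; transfection mixture for 7 h at 37 °C, then normal medium, 24 h before harvest). Cells then got 10 μM for 24 h. Adherent plus floating cells lysed in Hepes pH 7.4/Triton buffer at 4 °C for 60 min. Equal protein on 12% SDS-PAGE, nitrocellulose, ECL. Bands normalized to β-actin, n = 3.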

[3] = test system: HT-1080; test: Induction of apoptosis in human HT1080 cells expressing beclin 1 siRNA assessed as increase in FADD protein expression at 10 uM after 24 hrs by Western blotting analysis relative to control; assay type: functional, cell-based; procedure, shortened: as §1
[4] = test system: HT-1080; test: Induction of apoptosis in human HT1080 cells assessed as downregulation of ICAD at 10 uM pretreated with rapamycin for 1 hr prior to compound addition measured after 24 hrs by Western blotting analysis; assay type: functional, cell-based
Procedure, shortened: (§2)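 HT1080 cells pretreated 1 h with 1 mM 3MA or 1 nM rapamycin, then co-incubated with 10 μM for 24 h. Adherent and floating cells lysed in Hepes pH 7.4/Triton buffer. 12% SDS-PAGE, nitrocellulose, antibodies against Fas, FADD, caspase-8, caspase-3, PARP and ICAD, ECL detection. Densities normalized to β-actin; n = 3.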

[5] = test system: HT-1080; test: Induction of apoptosis in human HT1080 cells assessed as increase in procaspase-8 cleavage at 10 uM pretreated with rapamycin for 1 hr prior to compound addition measured after 24 hrs by Western blotting analysis; assay type: functional, cell-based; procedure, shortened: as §2
[6] = test system: HT-1080; test: Induction of autophagy in human HT1080 cells assessed as upregulation of beclin 1 at 10 uM by Western blotting analysis; assay type: functional, cell-based; settings: TDE = time-dependent effect
Procedure, shortened: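 HT1080 cells exposed to 10 μM for 6, 12, 18 and 24 h, then lysed in Hepes pH 7.4/Triton buffer at 4 °C for 60 min. Equal protein run on 12% SDS-PAGE, blotted to nitrocellulose, probed for beclin 1 and LC3, ECL detection. Densities taken relative to β-actin, n = 3.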

[7] = test system: HT-1080; test: Induction of apoptosis in human HT1080 cells assessed as change in cytochrome C expression at 10 uM after 6 to 24 hrs by Western blotting analysis; assay type: functional, cell-based
Procedure, shortened: (§3)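 HT1080 cells treated with 10 μM for 6, 12, 18 and 24 h. Adherent and floating cells lysed 60 min at 4 °C in Hepes pH 7.4/1% Triton X-100 buffer with phosphatase and protease inhibitors. Equal protein run on 12% SDS-PAGE, transferred to nitrocellulose, probed with specific antibodies, HRP/ECL detection. Band density normalized to β-actin; n = 3.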

[8] = test system: HT-1080; test: Induction of apoptosis in human HT1080 cells assessed as change in cytosolic BID expression at 10 uM after 6 to 24 hrs by Western blotting analysis; assay type: functional, cell-based; procedure, shortened: as §3
[9] = test system: HT-1080; test: Induction of apoptosis in human HT1080 cells assessed as accumulation in subG1 phase at 10 uM after 24 hrs by propidium iodide staining-based FACS flow cytometric analysis (reference value: 0.32%); assay type: functional

With C=C1C(=O)O[C@@H]2C[C@@]1(C)[C@@H]1C(=O)[C@]3(O)O[C@]14[C@@]2(C)OC(=O)[C@@]4(O)CC[C@H]1[C@H]3[C@H](O)C=C2CC=CC(=O)[C@@]21C [PHYSALIN A] the Activity [1] was “Active”, the Activity [2] was “Active” and the Activity [3] was “Active”. For the same compound, the Activity [4] was “inactive”, the Activity [5] was “inactive” and the Activity [6] was “tde”. The Activity [7] was “inactive”, the Activity [8] was “inactive” and the Activity [9] was 27.79%.
